Data from ChEMBL document CHEMBL4699574, “Discovery of Ketone-Based Covalent Inhibitors of Coronavirus 3CL Proteases for the Potential Therapeutic Treatment of COVID-19” (J Med Chem, 2020).
Values after ≈ are worked out from the molar mass of the structure shown. Active and inactive are the calls of the source. The rule behind the calls is not given here.

Key:
chymotrypsin = assay: Inhibition of human chymotrypsin at 10 uM relative to control
[1] = Cytotoxicity against human HuH-7 cells assessed as reduction in cell viability; assay type: cell-based
[2] = AUC in dog at 2 mg/kg, iv; assay type: ADME, organism-based, Canis lupus familiaris; set-up: dose 2 mg/kg; details: in vivo
[3] = Cytotoxicity against human MRC5 cells assessed as reduction in cell viability after 1 to 5 days by XTT dye based assay; details: time 1-5 day
[4] = AUC in rat at 2 mg/kg, iv; assay type: ADME, organism-based; set-up: dose 2 mg/kg; details: in vivo
[5] = Cytotoxicity against human H1-HeLa cells assessed as reduction in cell viability measured after 2 to 5 days by XTT assay; assay type: cell-based; details: time 2-5 day
SARS-CoV = assay: Antiviral activity against SARS COV-1 infected in monkey Vero 76 cells assessed as reduction in virus-induced cytopathic effect measured after 66 hrs in presence of p-glycoprotein inhibitor CP100356 by neutral red method or cell titer glo-based luminescence assay; assay type: functional, organism-based; details: Severe acute respiratory syndrome-related coronavirus, Vero 76, 66 h
Outline: (§1)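 P-glycoprotein transport inhibitor CP-100356 co-dosed at a fixed 0.5 µM throughout a full dose-response of the test inhibitor in the antiviral cytopathic assay.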

[6] = molecular target: Human immunodeficiency virus type 1 protease (Human immunodeficiency virus 1, UniProt Q72874); assay: Inhibition of HIV1 protease
[7] = Inhibition of HRV protease; set-up: species or system Human rhinovirus sp.
Caspase-2 [8] = molecular target: T1, Caspase-2 (Homo sapiens, UniProt P42575); assay: Inhibition of human Caspase 2
T1 sequence (P42575 170-325 limits assumed): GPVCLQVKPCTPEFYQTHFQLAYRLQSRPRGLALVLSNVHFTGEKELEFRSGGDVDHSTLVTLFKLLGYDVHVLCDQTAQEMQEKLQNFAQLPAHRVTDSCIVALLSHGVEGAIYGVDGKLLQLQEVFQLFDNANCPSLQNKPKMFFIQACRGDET
T1 sequence (P42575 334-452 limits assumed): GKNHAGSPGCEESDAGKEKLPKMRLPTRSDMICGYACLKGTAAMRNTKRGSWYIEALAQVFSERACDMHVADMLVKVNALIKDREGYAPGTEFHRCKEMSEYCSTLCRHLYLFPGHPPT

[9] = Aqueous solubility of compound in 2.5% w/v SBECD, pH 7.4 5 mM phosphate buffer, made isotonic with 4.25% dextrose formulation; assay type: physicochemical; details: 2.5% w/v SBECD in phosphate buffer, dose 4.6 mg/ml
[10] = Metabolic stability in human liver microsomes assessed as half life; assay type: ADME, Microsome
Cathepsin D [11] = molecular target: T2, Cathepsin D (Homo sapiens, UniProt P07339); assay: Inhibition of human cathepsin D
T2 sequence (P07339 65-162 limits assumed): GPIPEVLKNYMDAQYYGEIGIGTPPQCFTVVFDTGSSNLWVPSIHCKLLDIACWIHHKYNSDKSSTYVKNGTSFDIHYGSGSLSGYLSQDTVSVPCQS
T2 sequence (P07339 169-412 limits assumed): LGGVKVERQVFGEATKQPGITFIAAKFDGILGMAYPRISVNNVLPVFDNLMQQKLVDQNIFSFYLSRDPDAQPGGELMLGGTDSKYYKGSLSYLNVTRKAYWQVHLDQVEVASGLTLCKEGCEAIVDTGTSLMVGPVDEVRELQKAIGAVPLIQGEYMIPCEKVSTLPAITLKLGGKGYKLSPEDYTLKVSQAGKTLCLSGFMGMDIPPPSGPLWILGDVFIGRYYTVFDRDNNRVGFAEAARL

[12] = Permeability of compound in human Caco-2 cells; assay type: ADME, cell-based
[13] = Volume of distribution at steady state in monkey at 4 mg/kg, iv; assay type: ADME, organism-based, Macaca mulatta; details: rhesus monkey, in vivo
[14] = Inhibition of HCV protease; set-up: species or system Hepacivirus hominis
[15] = Half-life in rat at 2 mg/kg, iv; assay type: ADME, organism-based; details: in vivo
[16] = AUC in monkey at 4 mg/kg, iv; assay type: ADME, organism-based, Macaca mulatta; set-up: dose 4 mg/kg; details: rhesus monkey, in vivo
[17] = Cytotoxicity against human MRC5 cells assessed as reduction in cell viability incubated for 4 days by XTT dye based assay; details: time 4 day
pepsin = assay: Inhibition of human pepsin at 10 uM relative to control
[18] = Inhibition of Human coronavirus 229E protease
thrombin = thrombin (Homo sapiens, UniProt P00734); assay: Inhibition of human thrombin at 10 uM relative to control
[19] = Cytotoxicity against human H9 cells assessed as reduction in cell viability incubated for 7 days by XTT dye based analysis; details: time 7 day
[20] = molecular target: Human immunodeficiency virus type 1 protease (Human immunodeficiency virus 1) (UniProt Q72874); assay: Inhibition of HIV1 protease at 10 uM relative to control
[21] = Aqueous solubility of compound in 2.5% w/v HPCD formulation; assay type: physicochemical; details: 2.5% w/v HPCD in water
Human coronavirus 229E [22] = assay: Antiviral activity against Human coronavirus 229E infected in human MRC5 cells assessed as reduction in virus-induced cytopathogenicity incubated for 4 days in presence of p-glycoprotein inhibitor CP100356 by XTT dye based assay; assay type: functional, organism-based; details: time 4.0 day; outline: as §1
[23] = Volume of distribution at steady state in rat at 2 mg/kg, iv; assay type: ADME, organism-based; details: in vivo
[24] = Inhibition of human chymotrypsin
[25] = molecular target: leukocyte (neutrophil) elastase (Homo sapiens, UniProt P08246); assay: Inhibition of human leukocyte elastase at 10 uM relative to control
Sequence of leukocyte (neutrophil) elastase (P08246 whole entry): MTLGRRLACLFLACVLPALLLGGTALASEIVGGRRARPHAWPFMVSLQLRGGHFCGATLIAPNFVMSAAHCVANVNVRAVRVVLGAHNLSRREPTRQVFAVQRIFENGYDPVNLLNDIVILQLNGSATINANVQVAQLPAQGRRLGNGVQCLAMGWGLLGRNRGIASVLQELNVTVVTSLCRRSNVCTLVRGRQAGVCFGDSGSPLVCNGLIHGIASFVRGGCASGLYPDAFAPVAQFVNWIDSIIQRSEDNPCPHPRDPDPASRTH

Hepatitis C virus = assay: Antiviral activity against Hepatitis C virus replicon infected in human Huh-7 cells assessed as reduction in viral RNA synthesis measured after 24 to 72 hrs by Trizol reagent based RT-PCR analysis; assay type: functional, organism-based, Hepacivirus hominis
Cathepsin D [26] = molecular target: T2, Cathepsin D; assay: Inhibition of human cathepsin D at 10 uM relative to control
Human coronavirus 229E [27] = assay: microbe, parasite or virus in culture; details: MRC5, 96 h
rhinovirus B14 = assay: Antiviral activity against Human rhinovirus 14 infected in human H1-HeLa cells assessed as reduction in virus-induced cytopathogenicity incubated for 2 to 5 days by XTT dye based analysis; assay type: functional, organism-based; details: Rhinovirus B
Caspase-2 [28] = molecular target: T1, Caspase-2; assay: Inhibition of human Caspase 2 at 10 uM relative to control
[29] = Cytotoxicity against African green monkey Vero 76 cells measured after 66 hrs by neutral red method or cell titer glo-based luminescence assay; details: chlorocebus sabaeus
Human betaherpesvirus 5 = assay: Antiviral activity against Human cytomegalovirus AD169 infected in human MRC5 cells assessed as reduction in viral replication measured after 5 days by ELISA; assay type: functional, cell-based; details: Human betaherpesvirus 5, AD169, MRC5, 120 h
[30] = Aqueous solubility of compound in 2.5% w/v SBECD, pH 7.4 5 mM citrate buffer, made isotonic with 4.25% dextrose formulation; assay type: physicochemical; details: 2.5% w/v SBECD in citrate buffer
Neutrophil elastase = Neutrophil elastase (Homo sapiens, UniProt P08246); assay: Inhibition of human leukocyte elastase
Sequence of Neutrophil elastase (P08246 whole entry): as above

Cathepsin B [31] = molecular target: T3, Cathepsin B (Homo sapiens, UniProt P07858); assay: Inhibition of human cathepsin B
[32] = Inhibition of human pepsin
Cathepsin B [33] = molecular target: T3, Cathepsin B; assay: Inhibition of human cathepsin B at 10 uM relative to control
Prothrombin = Prothrombin (Homo sapiens, UniProt P00734); assay: Inhibition of human thrombin
rhinovirus A16 = assay: Antiviral activity against Human rhinovirus 16 infected in human H1-HeLa cells assessed as reduction in virus-induced cytopathogenicity incubated for 2 to 5 days by XTT dye based analysis; assay type: functional, organism-based; details: Rhinovirus A
[34] = Half-life in monkey at 4 mg/kg, iv; assay type: ADME, organism-based, Macaca mulatta; details: rhesus monkey, in vivo
[35] = Volume of distribution at steady state in dog at 2 mg/kg, iv; assay type: ADME, organism-based, Canis lupus familiaris; details: in vivo, read-out: Vdss
[36] = Half life in dog at 2 mg/kg, iv; assay type: ADME, organism-based, Canis lupus familiaris; details: in vivo
[37] = Reversible inhibition of SARS coronavirus Urbani 3CL protease(9985 to 10902) using TAMRA-SITSAVLQSGFRKMK(DABCYL)-OH as substrate measured for 10 mins by FRET assay
Outline: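 SARS CoV-1 3CLpro FRET assay; each value calculated from at least eight data points, with at least two independent determinations.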

Hepacivirus hominis = assay: Inhibition of HCV protease at 10 uM relative to control
[38] = Clearance in dog at 2 mg/kg, iv; details: in vivo
[39] = system: Human immunodeficiency virus 1; assay: Antiviral activity against HIV-1-RF infected in human H9 cells assessed as reduction in virus-induced cytopathogenicity incubated for 7 days by XTT dye based analysis; assay type: functional, organism-based; details: Human immunodeficiency virus 1, RF, H9, 168 h
[40] = Inhibition of SARS-CoV-2 3CL protease using DABCYLKTSAVLQ-SGFRKME-EDANS as peptide substrate in presence of PF-00835231 inhibitor incubated for 60 mins by FRET assay; set-up: species or system Severe acute respiratory syndrome coronavirus 2

COc1cccc2[nH]c(C(=O)N[C@@H](CC(C)C)C(=O)N[C@@H](C[C@@H]3CCNC3=O)C(=O)CO)cc12 [PF-00835231]
inhibition at 10 µM (chymotrypsin): 8%
CC50 [1]: > 320 µM
AUC [2]: 3800 ng·h/mL
CC50 [3]: > 100 µM
AUC [4]: 1200 ng·h/mL
CC50 [5]: > 1260 µM
EC50 (SARS-CoV): 1.1 µM
IC50 [6]: > 10 µM
IC50 [7]: 1.7 µM
IC50 (Caspase-2 [8]): > 10 µM
solubility [9]: 4600 µg/mL (≈ 9.73 mM)
half-life [10]: 1.78 h
IC50 (Cathepsin D [11]): > 10 µM
permeability [12]: Impermeable
Vdss [13]: 0.6 L/kg
IC50 [14]: > 10 µM
t1/2 [15]: 1 min
AUC [16]: 3800 ng·h/mL
CC50 at 96 h [17]: > 40 µM
inhibition at 10 µM (pepsin): -2%
IC50 [18]: 0.004 µM
inhibition at 10 µM (thrombin): -28%
CC50 at 168 h [19]: > 32 µM
inhibition [20]: 0%
solubility [21]: 6600 µg/mL (≈ 14 mM)
Activity (Human coronavirus 229E [22]): Active
Vdss [23]: 1.2 L/kg
IC50 [24]: > 10 µM
inhibition at 10 µM [25]: -31%
EC50 (Hepatitis C virus): > 320 µM
inhibition at 10 µM (Cathepsin D [26]): 3%
EC50 (Human coronavirus 229E [27]): 0.009 µM
EC50 (rhinovirus B14): > 100 µM
inhibition at 10 µM (Caspase-2 [28]): -20%
CC50 at 66 h [29]: 452 µM
EC50 (Human betaherpesvirus 5): > 100 µM
solubility [30]: 4600 µg/mL (≈ 9.73 mM)
IC50 (Neutrophil elastase): > 10 µM
IC50 (Cathepsin B [31]): 1.3 µM
IC50 [32]: > 10 µM
inhibition at 10 µM (Cathepsin B [33]): 93%
IC50 (Prothrombin): > 10 µM
EC50 (rhinovirus A16): > 100 µM
t1/2 [34]: 1.6 min
Vd [35]: 0.4 L/kg
half-life [36]: 1.3 h
IC50 [37]: 0.004 µM
inhibition (Hepacivirus hominis): 16%
clearance [38]: 10.5 mL/min/kg
EC50 [39]: > 32 µM
IC50 [40]: 0.00027 µM
